Data taken from PMC10461461 (Protein Science : A Publication of the Protein Society, 2023).
Marks after values point to notes of the source that are not given here. Where no end group is shown, it is not given here.

Key:
[1] = pH at which 50% of peptides are in the α-helical membrane inserted state; ref Vasquez-Montes et al. (2018); cited from earlier work
[2] = Tryptophan fluorescence emission maximum; assay type: physicochemical; conditions: POPC LUVs, pH 8.0 and pH 4.0, Trp fluorescence
[3] = Solubility in aqueous buffer; assay type: physicochemical; conditions: peptides solubilized to 20 μM in 5 mM sodium phosphate pH 8.0
HSC3 cells = test: Lactate dehydrogenase release assay; assay type: cell-based, human; conditions: 10 μM, 1 h, pH 7.4, 5.5 or 5.0, mean ± S.D., n = 3
[4] = tested on: HSC3 cells expressing PTPRJ ectopically; test: Cell viability assay; assay type: cell-based, human; conditions: 72 h recovery, MTT, n = 9
Procedure, shortened: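 HSC3 cells engineered to express wild-type PTPRJ, grown in high-glucose DMEM with 10% FBS at 37°C and 5% CO₂, seeded at 5000 cells/well overnight. Peptide in serum-free medium for 5 min at 37°C. Medium then acidified to target pH with citric acid-buffered medium (pH 2.0) for 10 min. Cells washed, then 72 h recovery in complete DMEM. MTT read-out, normalized to medium-only pH 7.4 cells. […]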

[5] = tested on: EGFR phosphorylation (Tyr-1068 and Tyr-1173) in HSC3 cells expressing wild-type PTPRJ; test: EGFR Tyr phosphorylation level by immunoblotting; assay type: cell-based, human; conditions: 10 μM, 10 min, indicated pHs (7.4, 5.5, 5.0), then EGF
Procedure, shortened: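 HSC3 cells engineered to express wild-type PTPRJ, seeded and grown overnight, then serum-starved 2 h. Peptide in serum-free medium for 5 min at 37°C; medium acidified with citrate-buffered medium (pH 2.0) to reach final 10 μM; 10 min at 37°C; then EGF 10 ng/mL for 10 min. Lysates immunoblotted for pY1068, pY1173 and total EGFR; chemiluminescence; densitometric phospho/total ratio, mean values.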

[6] = tested on: HSC3 cells ectopically expressing PTPRJ; test: Wound healing scratch assay; assay type: cell-based, human; conditions: 10 μM, 10 min, n = 8-11
Procedure, shortened: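 PTPRJ-expressing HSC3 monolayers, confluent at 24 h, serum-starved 2 h. Peptide added in serum-free medium at pH 7.4 (5 min, 37°C), then pH lowered with citrate-buffered medium (pH 2.0) to reach final concentration; 10 min exposure. Monolayer scratched, then complete medium with EGF 50 ng/mL, 37°C, 10 h. Closure taken as percent area change from start to end, normalized to cells treated at pH 7.4.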

[7] = tested on: EGFR phosphorylation (Tyr-1068 and Tyr-1173) in HSC3 cells expressing wild-type PTPRJ; conditions: 10 μM, 1-h treatment; ref Bloch et al., 2019; cited from earlier work
[8] = tested on: HSC3 cells ectopically expressing PTPRJ; conditions: 10 μM, 1-h treatment; ref Bloch et al., 2019; cited from earlier work

AAEQNPIYWARYDWLFTTGLLLLDLALLVDADEGG [pHLIP(P20G)]
pK50 [1]: 7.2 ^b

AAEQNPIYWARYDWLFTTPLLLLDLALLVDADEGG [pHLIP(WT‐Ala)]
pK50 [1]: 6.1 ^b

DDDDDDTTLLLLS DIGA IMWVSLVDLIADADEG [hybrid1]
partitioning into the lipid bilayer [2]: does not partition into the lipid bilayer

DDTTLLLLSEIGAGMWVSLVELIADADEG [hybrid7]
solubility in aqueous buffer [3]: readily soluble in aqueous buffer
release of LDH (membrane integrity) (HSC3 cells): Neither hybrid7 nor low pH treatment causes a significant release of LDH
cell viability ([4]; pH 5.5, 10 μM, 10 min treatment): 20%

DDTTLLLLSEIGLGMWVSLVELIADADEG [hybrid7‐control]
change in EGFR phosphorylation level [5]: no changes in phosphorylation level
decrease / inhibition in cell migration (wound closure) ([6]; pH 5.0, EGF 50 ng/mL 10 h): 30%
effect on cell migration (wound closure) ([6]; pH 5.5, EGF 50 ng/mL 10 h): does not result in any effect
effect on cell viability ([4]; pH 7.4 or 5.5, 10 min treatment): had no effect at either high or acidic pH

KKTTLLLL S SIG A IMW V SLVCLIAVKGSNKK [RJbinder]
decrease in phosphorylation at Tyr-1068 and Tyr-117 [7]: 20%–30%
decrease in cell migration [8]: 20%
